Results: ChEMBL document CHEMBL1158358, “Synthesis, antimicrobial and cytotoxic activities of some 5-arylidene-4-thioxo-thiazolidine-2-ones” (Eur J Med Chem, 2009)
Converted amounts (≈) assume the structure as drawn.

Key:
Type in all cases: functional
[1] = tested on: Enterococcus faecalis; assay: Antimicrobial activity against Enterococcus faecalis UFPEDA 138 at 300 ug/disk after 24 hrs by disk diffusion method; details: UFPEDA 138, 24 h, read-out: IZ
Procedure, shortened: (§1)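 Preliminary screen by disk diffusion. Paper disks (6 mm) holding 300 µg of compound were placed on agar plates inoculated with a standardized microbial suspension. DMSO-only disks served as negative controls. A mean inhibition zone below 7 mm was scored as no sensitivity. Values are means, n = 3.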

[2] = tested on: Bacillus subtilis; assay: Antimicrobial activity against Bacillus subtilis UFPEDA 16 after 20 hrs by twofold serial dilution technique; details: UFPEDA 16, 20 h
Procedure, shortened: (§2)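 MIC was determined by twofold serial dilution. Bacteria were tested in plates at 10⁵ CFU/plate and read after 20 h. C. albicans was tested in tubes at 10³ CFU/tube and read after 48 h. All incubations were at 35 °C. Medium plus DMSO served as the negative control.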

[3] = tested on: Staphylococcus aureus; assay: Antimicrobial activity against multidrug-resistant Staphylococcus aureus H.C. 20981 isolate after 20 hrs by twofold serial dilution technique; details: H.C. 20981, 20 h
Procedure, shortened: (§3)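 Twofold serial dilution MIC in agar plates against Gram-positive strains and multidrug-resistant clinical isolates. Inoculum applied was 10⁵ CFU/plate. Plates with culture medium plus DMSO served as negative control. MIC was read after incubation at 35 °C for 20 h.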

[4] = tested on: Enterococcus faecalis; assay: Antimicrobial activity against multidrug-resistant Enterococcus faecalis H.C. 24708 isolate after 20 hrs by twofold serial dilution technique; details: H.C. 24708, 20 h; procedure, shortened: as §3
[5] = tested on: Staphylococcus aureus; assay: Antimicrobial activity against multidrug-resistant Staphylococcus aureus H.C. 21141 isolate after 20 hrs by twofold serial dilution technique; details: H.C. 21141, 20 h; procedure, shortened: as §3
[6] = tested on: Staphylococcus; assay: Antimicrobial activity against coagulase-negative Staphylococcus H.A.M. 338 isolate after 20 hrs by twofold serial dilution technique; details: H.A.M. 338, 20 h; procedure, shortened: as §2
[7] = tested on: Candida albicans; assay: Antimicrobial activity against Candida albicans UFPEDA 1007 at 300 ug/disk after 48 hrs by disk diffusion method; details: UFPEDA 1007, 48 h, read-out: IZ; procedure, shortened: as §1
[8] = tested on: Micrococcus luteus; assay: Antimicrobial activity against Micrococcus luteus UFPEDA 06 after 20 hrs by twofold serial dilution technique; details: UFPEDA 06, 20 h; procedure, shortened: as §2
[9] = tested on: Mycolicibacterium smegmatis; assay: Antimicrobial activity against Mycobacterium smegmatis UFPEDA 71 at 300 ug/disk after 24 hrs by disk diffusion method; details: UFPEDA 71, 24 h, read-out: IZ; procedure, shortened: as §1
[10] = tested on: Escherichia coli; assay: Antimicrobial activity against Escherichia coli UFPEDA 224 at 300 ug/disk after 24 hrs by disk diffusion method; details: UFPEDA 224, 24 h, read-out: IZ; procedure, shortened: as §1
[11] = tested on: Enterococcus faecalis; assay: Antimicrobial activity against multidrug-resistant Enterococcus faecalis H.C. 21752 isolate after 20 hrs by twofold serial dilution technique; details: H.C. 21752, 20 h; procedure, shortened: as §3
[12] = tested on: Serratia marcescens; assay: Antimicrobial activity against Serratia marcescens UFPEDA 398 at 300 ug/disk after 24 hrs by disk diffusion method; details: UFPEDA 398, 24 h, read-out: IZ; procedure, shortened: as §1
[13] = tested on: Staphylococcus; assay: Antimicrobial activity against coagulase-negative Staphylococcus H.A.M. 278 isolate after 20 hrs by twofold serial dilution technique; details: H.A.M. 278, 20 h; procedure, shortened: as §2
[14] = tested on: Staphylococcus aureus; assay: Antimicrobial activity against multidrug-resistant Staphylococcus aureus H.C. 21036 isolate after 20 hrs by twofold serial dilution technique; details: H.C. 21036, 20 h; procedure, shortened: as §3
[15] = tested on: Staphylococcus aureus; assay: Antimicrobial activity against Staphylococcus aureus UFPEDA 01 after 20 hrs by twofold serial dilution technique; details: UFPEDA 01, 20 h; procedure, shortened: as §3
[16] = tested on: Staphylococcus aureus; assay: Antimicrobial activity against multidrug-resistant Staphylococcus aureus H.C. 20905 isolate after 20 hrs by twofold serial dilution technique; details: H.C. 20905, 20 h; procedure, shortened: as §3
[17] = tested on: Enterococcus faecalis; assay: Antimicrobial activity against multidrug-resistant Enterococcus faecalis H.C. 24962 isolate after 20 hrs by twofold serial dilution technique; details: H.C. 24962, 20 h; procedure, shortened: as §3
[18] = tested on: Enterococcus faecalis; assay: Antimicrobial activity against Enterococcus faecalis UFPEDA 138 after 20 hrs by twofold serial dilution technique; details: UFPEDA 138, 20 h; procedure, shortened: as §2
[19] = tested on: Micrococcus luteus; assay: Antimicrobial activity against Micrococcus luteus UFPEDA 06 at 300 ug/disk after 24 hrs by disk diffusion method; details: UFPEDA 06, 24 h, read-out: IZ; procedure, shortened: as §1
[20] = tested on: Mycolicibacterium smegmatis; assay: Antimicrobial activity against Mycobacterium smegmatis UFPEDA 71 after 20 hrs by twofold serial dilution technique; details: UFPEDA 71, 20 h; procedure, shortened: as §2
[21] = tested on: Pseudomonas aeruginosa; assay: Antimicrobial activity against Pseudomonas aeruginosa UFPEDA 39 at 300 ug/disk after 24 hrs by disk diffusion method; details: UFPEDA 39, 24 h, read-out: IZ; procedure, shortened: as §1
[22] = tested on: Staphylococcus aureus; assay: Antimicrobial activity against multidrug-resistant Staphylococcus aureus H.C. 20489 isolate after 20 hrs by twofold serial dilution technique; details: H.C. 20489, 20 h; procedure, shortened: as §3
[23] = tested on: Bacillus subtilis; assay: Antimicrobial activity against Bacillus subtilis UFPEDA 16 at 300 ug/disk after 24 hrs by disk diffusion method; details: UFPEDA 16, 24 h, read-out: IZ; procedure, shortened: as §1
[24] = tested on: Enterococcus faecalis; assay: Antimicrobial activity against multidrug-resistant Enterococcus faecalis H.C. 21944 isolate after 20 hrs by twofold serial dilution technique; details: H.C. 21944, 20 h; procedure, shortened: as §3
[25] = tested on: Staphylococcus aureus; assay: Antimicrobial activity against multidrug-resistant Staphylococcus aureus H.C. 20794 isolate after 20 hrs by twofold serial dilution technique; details: H.C. 20794, 20 h; procedure, shortened: as §3
[26] = tested on: Candida albicans; assay: Antimicrobial activity against Candida albicans UFPEDA 1007 after 48 hrs by twofold serial dilution technique; details: UFPEDA 1007, 48 h; procedure, shortened: as §2
[27] = tested on: Staphylococcus aureus; assay: Antimicrobial activity against Staphylococcus aureus UFPEDA 01 at 300 ug/disk after 24 hrs by disk diffusion method; details: UFPEDA 01, 24 h, read-out: IZ; procedure, shortened: as §1
[28] = tested on: NCI-H292; assay: Cytotoxicity against human NCI-H292 cells at 2.5 ug/mL after 72 hrs by MTT assay; details: NCI-H292, 72 h, read-out: GI
Procedure, shortened: (§4)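 MTT antiproliferative assay. Cells were diluted to 10⁵ cells/mL in 96-well plates and preincubated for 24 h at 37 °C in humid 5% CO₂. Compounds or vincristine (reference) were then added. Formazan was dissolved and OD read at 540 nm, compared with medium-only control cells. Run in triplicate.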

[29] = tested on: HEp-2; assay: Cytotoxicity against human Hep2 cells at 1.25 ug/mL after 72 hrs by MTT assay; details: HEp-2, 72 h, read-out: GI; procedure, shortened: as §4
[30] = tested on: NCI-H292; assay: Cytotoxicity against human NCI-H292 cells at 10 ug/mL after 72 hrs by MTT assay; details: NCI-H292, 72 h, read-out: GI; procedure, shortened: as §4
[31] = tested on: NCI-H292; assay: Cytotoxicity against human NCI-H292 cells at 1.25 ug/mL after 72 hrs by MTT assay; details: NCI-H292, 72 h, read-out: GI; procedure, shortened: as §4
[32] = tested on: HEp-2; assay: Cytotoxicity against human Hep2 cells at 5 ug/mL after 72 hrs by MTT assay; details: HEp-2, 72 h, read-out: GI; procedure, shortened: as §4
[33] = tested on: HEp-2; assay: Cytotoxicity against human Hep2 cells at 10 ug/mL after 72 hrs by MTT assay; details: HEp-2, 72 h, read-out: GI; procedure, shortened: as §4
[34] = tested on: NCI-H292; assay: Cytotoxicity against human NCI-H292 cells at 5 ug/mL after 72 hrs by MTT assay; details: NCI-H292, 72 h, read-out: GI; procedure, shortened: as §4

| SMILES | zone of inhibition at 300 µg/disc [1] [mm] | MIC [2] [µg/mL] | MIC [3] [µg/mL] | MIC [4] [µg/mL] | MIC [5] [µg/mL] | MIC [6] [µg/mL] | zone of inhibition at 300 µg/disc [7] [mm] | MIC [8] [µg/mL] | zone of inhibition at 300 µg/disc [9] [mm] | zone of inhibition at 300 µg/disc [10] [mm] | MIC [11] [µg/mL] | zone of inhibition at 300 µg/disc [12] [mm] | MIC [13] [µg/mL] | MIC [14] [µg/mL] | MIC [15] [µg/mL] | MIC [16] [µg/mL] | MIC [17] [µg/mL] | MIC [18] [µg/mL] | zone of inhibition at 300 µg/disc [19] [mm] | MIC [20] [µg/mL] | also measured |
| --- | --- | --- | --- | --- | --- | --- | --- | --- | --- | --- | --- | --- | --- | --- | --- | --- | --- | --- | --- | --- | --- |
| O=C1NC(=S)CS1 | 22 | 4 (≈ 30 µM) | 32 (≈ 240 µM) | 32 (≈ 240 µM) | 32 (≈ 240 µM) | 64 (≈ 480 µM) | 19 | 4 (≈ 30 µM) | 18 | < 7 | 32 (≈ 240 µM) | < 7 | 64 (≈ 480 µM) | 32 (≈ 240 µM) | 8 (≈ 60.1 µM) | 32 (≈ 240 µM) | 32 (≈ 240 µM) | 64 (≈ 480 µM) | 26 | 32 (≈ 240 µM) | zone of inhibition at 300 µg/disc [21]: < 7 mm; MIC [22]: 64 µg/mL (≈ 480 µM); zone of inhibition at 300 µg/disc [23]: 21 mm; MIC [24]: 32 µg/mL (≈ 240 µM); MIC [25]: 32 µg/mL (≈ 240 µM); MIC [26]: 8 µg/mL (≈ 60.1 µM); zone of inhibition at 300 µg/disc [27]: 19 mm |
| O=C1NC(=S)/C(=C/c2ccc(Cl)cc2)S1 | 17 | 16 (≈ 62.6 µM) | 2 (≈ 7.82 µM) | 16 (≈ 62.6 µM) | 8 (≈ 31.3 µM) | 4 (≈ 15.6 µM) | 12 | 32 (≈ 125 µM) | 20 | < 7 | 16 (≈ 62.6 µM) | < 7 | 4 (≈ 15.6 µM) | 2 (≈ 7.82 µM) | 4 (≈ 15.6 µM) | 2 (≈ 7.82 µM) | 16 (≈ 62.6 µM) | 32 (≈ 125 µM) | 25 | 32 (≈ 125 µM) | inhibition of growth at 2.5 µg/mL [28]: 28.6%; inhibition of growth at 1.25 µg/mL [29]: 0.92%; inhibition of growth at 10 µg/mL [30]: 41.4%; inhibition of growth at 1.25 µg/mL [31]: 10%; zone of inhibition at 300 µg/disc [21]: < 7 mm; inhibition of growth at 5 µg/mL [32]: 16.1%; MIC [22]: 2 µg/mL (≈ 7.82 µM); zone of inhibition at 300 µg/disc [23]: 22 mm; MIC [24]: 16 µg/mL (≈ 62.6 µM); inhibition of growth at 10 µg/mL [33]: 22.2%; inhibition of growth at 5 µg/mL [34]: 35.8%; MIC [25]: 2 µg/mL (≈ 7.82 µM); MIC [26]: 64 µg/mL (≈ 250 µM); zone of inhibition at 300 µg/disc [27]: 27 mm |
